The source of these data is ChEMBL document CHEMBL1127809, “Pentamidine congeners. 2. 2-butene-bridged aromatic diamidines and diimidazolines as potential anti-Pneumocystis carinii pneumonia agents” (1994).

What all share (type): functional
The species named for assay [1] is Rattus norvegicus. As to the kind of experiment: Anti-Pneumocystis carinii activity was measured as percentage of number of cysts counted per gram of lung tissue. Details: concentration or dose not given beside the values. An outline of the steps:
(§1)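 Immunosuppressed rats with PCP; compound given by daily iv injection over 2 weeks at 10 mg/kg/day, or at 5 or 1 mg/kg/day where shown. Saline is the negative control and pentamidine the positive control. Cysts are counted per gram of lung tissue and expressed as % of the saline-treated control ± SE (n rats). Significance is given as P vs saline or vs pentamidine.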

The subject of assay [2] is Rattus norvegicus. Description: In vivo anti-Pneumocystis carinii toxicity in rats administered intravenously at 10 mg/kg/day; 0 indicates no local, clinical, histologic toxicity. An outline of the steps:
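Host toxicity in immunosuppressed PCP rats dosed iv daily for 2 weeks. Animals were observed daily for health and well-being. Liver and kidney were examined by light microscopy for pathologic changes. Scoring: 0 = no local, clinical or histologic toxicity; 1+ = all survived, some local injection-site toxicity; 2+ = most survived, some severe distress, clinical toxicity and histopathology; 3+ = acute toxicity or decline with <50% deaths; 4+ = ≥50% deaths.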

The species named for assay [3] is Rattus norvegicus. Description: Anti- Pneumocystis carinii activity was measured as percentage of number of cysts counted per gram of lung tissue. An outline of the steps: as §1
Assay [4] relates to Rattus norvegicus. Description: Anti- Pneumocystis carinii activity was measured as percentage of number of cysts counted per gram of lung tissue at a dose of 1 mg/kg/day. An outline of the steps: as §1
The test system of assay [5] is Rattus norvegicus. As to the kind of experiment: Anti- Pneumocystis carinii activity was measured as percentage of number of cysts counted per gram of lung tissue at a dose of 5.0 mg/kg/day. The method, boiled down:
as §1

Assay [6] has as its system Rattus norvegicus. As to the kind of experiment: Anti- Pneumocystis carinii activity was measured as percentage of number of cysts counted per gram of lung tissue at a dose of 10 mg/kg/day. An outline of the steps: as §1

“And” between values parts separate entries of the source, which are not always exact repeats. Identical values can stand only once.

In the assay listed under Rattus norvegicus [1], `COc1cc(C2=NCCN2)ccc1OC/C=C/COc1ccc(C2=NCCN2)cc1OC.Cl.Cl` gave a Control of 1.5%. Further, the Toxicity entry with Rattus norvegicus [2] was “Toxic”.

For `COc1cc(C2=NCCN2)ccc1OC/C=C\COc1ccc(C2=NCCN2)cc1OC.Cl.Cl`, the Control in the assay filed under Rattus norvegicus [1] is 15.6%. Further, the Toxicity result in the assay with Rattus norvegicus [2] is recorded as “Local toxicity”.

Take `N=C(N)c1ccc(OCCCCCOc2ccc(C(=N)N)cc2)cc1` [PENTAMIDINE]: in the assay on Rattus norvegicus [2] (route intravenous), the Toxicity turned out to be 2. Moreover, the Control in the assay filed under Rattus norvegicus [3] was <5.31% and <4.95%.

`Cl.Cl.N=C(N)c1ccc(OC/C=C/COc2ccc(C(=N)N)cc2)cc1` showed a Control in the assay filed under Rattus norvegicus [1] of 0.67%. Moreover, the Toxicity in the assay with Rattus norvegicus [2] (route intravenous) was found to be 0.

In the assay filed under Rattus norvegicus [1], `C(=C/COc1ccc(C2=NCCN2)cc1)/COc1ccc(C2=NCCN2)cc1.Cl.Cl` gave a Control of 1.22%. Further, the Toxicity in the assay on Rattus norvegicus [2] (route intravenous) was 0.

The compound `COc1cc(C(=N)N)ccc1OC/C=C\COc1ccc(C(=N)N)cc1OC.Cl.Cl` yielded a Control in the assay listed under Rattus norvegicus [1] of 21.4%. Also, in the assay on Rattus norvegicus [2] (route intravenous), the Toxicity was found to be 0.

In the case of `C(=C\COc1ccc(C2=NCCN2)cc1)/COc1ccc(C2=NCCN2)cc1.Cl.Cl`, the Control turned out to be 1.22% in the assay filed under Rattus norvegicus [1], 39.6% in the assay with Rattus norvegicus [4], 5.61% in the assay with Rattus norvegicus [5] and 1.38% in the assay with Rattus norvegicus [6]. The compound also came in with a Toxicity in the assay on Rattus norvegicus [2] (route intravenous) of 0.

In the assay filed under Rattus norvegicus [1], `Cl.Cl.N=C(N)c1ccc(OC/C=C\COc2ccc(C(=N)N)cc2)cc1` displayed a Control of 1.1%. In the assay with Rattus norvegicus [2] (route intravenous), this compound showed a Toxicity of 0.

In the assay filed under Rattus norvegicus [1], `COc1cc(C(=N)N)ccc1OC/C=C/COc1ccc(C(=N)N)cc1OC.Cl` gave a Control of 35.5%. Moreover, in the assay on Rattus norvegicus [2], the Toxicity result is on record as “Local toxicity”.
